Counter-ions that a name gives are not always drawn. Active and inactive are the calls of the source. The calls are words filed in the database; no cut-off is given here.
What was measured:
[1] = Cytotoxicity against human Kelly cells assessed as reduction in cell viability after 72 hrs by Alamar blue assay; format: functional, cell-based
Summary of the method: (§1)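 Kelly neuroblastoma cells in RPMI/10% FBS, 6000/well, were preincubated 24 h, then given a 1:100 dilution of aqueous stocks (1% ddH2O vehicle) for 72 h at 37 °C. AlamarBlue was added for 4.5 h in the dark and fluorescence read at 544/590 nm. Viability is blank-corrected and given as % of vehicle. IC50 comes from a sigmoidal fit. Triplicate wells, at least three experiments.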

[2] = tested on: MCF7; assay: Cytotoxicity against human MCF7 cells assessed as reduction in cell viability after 72 hrs by Alamar blue assay; format: functional, cell-based; settings: MCF7, 72 h
Summary of the method: (§2)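 MCF-7 cells in MEM/10% FBS with nonessential amino acids, 10,000/well, were preincubated 24 h, then treated for 72 h at 37 °C with a 1:100 dilution of aqueous stocks (1% ddH2O vehicle). AlamarBlue was added for 4.5 h in the dark and fluorescence read at 544/590 nm. Viability is blank-corrected and given as % of vehicle. IC50 comes from a sigmoidal dose–response fit. Triplicate wells, at least three experiments.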

[3] = tested on: HL-60; assay: Cytotoxicity against human HL60 cells assessed as reduction in cell viability after 72 hrs by Alamar blue assay; format: functional, cell-based; settings: HL-60, 72 h
Summary of the method: (§3)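 HL-60 cells in log phase, 4 × 10^4 cells/well in RPMI/10% FBS, were treated with a 1:100 dilution of aqueous stocks (1% ddH2O vehicle), final 1–100 μM, for 72 h at 37 °C. AlamarBlue was added for 4.5 h in the dark and fluorescence read at 544/590 nm. Viability is blank-corrected and given as % of vehicle. IC50 comes from sigmoidal dose–response fits. Triplicate wells, at least three experiments.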

[4] = Binding affinity to poly(dA-dT)2 (unknown origin) assessed as change in melting temperature
[5] = Dissociation constant, pKa of the compound; format: physicochemical
[6] = tested on: Salmonidae; assay: Binding affinity to salmon sperm DNA assessed as change in melting temperature at 15 uM by thermal denaturation assay
[7] = tested on: HL-60; assay: Cytotoxicity against human HL60 cells assessed as reduction in cell viability at 100 uM after 72 hrs by Alamar blue assay; format: functional, cell-based; summary of the method: as §3
[8] = tested on: DNA; assay: Binding affinity to calf thymus DNA assessed as change in melting temperature; format: nucleic-acid assay; settings: Bos taurus
[9] = tested on: HL-60; assay: Cell cycle arrest in human HL60 cells assessed as accumulation at preG1 phase at 50 uM by flow cytometric analysis; format: functional, cell-based; settings: TDE = time-dependent effect
[10] = tested on: HL-60; assay: Cell cycle arrest in human HL60 cells assessed as accumulation at S phase at 50 uM after 72 hrs by flow cytometric analysis (reference value: 23.58 +/- 1.38%); format: functional
[11] = tested on: HL-60; assay: Cell cycle arrest in human HL60 cells assessed as accumulation at S phase at 50 uM by flow cytometric analysis; format: functional, cell-based; settings: TDE = time-dependent effect
[12] = tested on: HL-60; assay: Cell cycle arrest in human HL60 cells assessed as accumulation at G2/M phase at 50 uM by flow cytometric analysis; format: functional, cell-based; settings: TDE = time-dependent effect
[13] = tested on: HL-60; assay: Cell cycle arrest in human HL60 cells assessed as accumulation at preG1 phase at 50 uM after 72 hrs by flow cytometric analysis (reference value: 2.21 +/- 0.57%); format: functional
[14] = tested on: HL-60; assay: Cell cycle arrest in human HL60 cells assessed as accumulation at preG1 phase at 50 uM after 24 hrs by flow cytometric analysis (reference value: 0.81 +/- 0.11%); format: functional
[15] = tested on: HL-60; assay: Cell cycle arrest in human HL60 cells assessed as accumulation at G0/G1 phase at 50 uM after 24 hrs by flow cytometric analysis (reference value: 56.05 +/- 1.40%); format: functional
[16] = tested on: HL-60; assay: Cell cycle arrest in human HL60 cells assessed as accumulation at G2/M phase at 50 uM after 24 hrs by flow cytometric analysis (reference value: 16.73 +/- 0.59%); format: functional
[17] = tested on: HL-60; assay: Cell cycle arrest in human HL60 cells assessed as accumulation at G0/G1 phase at 50 uM after 72 hrs by flow cytometric analysis (reference value: 59.5 +/- 1.50%); format: functional
[18] = tested on: HL-60; assay: Cell cycle arrest in human HL60 cells assessed as accumulation at S phase at 50 uM after 48 hrs by flow cytometric analysis (reference value: 24.29 +/- 1.37%); format: functional
[19] = tested on: HL-60; assay: Cell cycle arrest in human HL60 cells assessed as accumulation at G2/M phase at 50 uM after 72 hrs by flow cytometric analysis (reference value: 10.53 +/- 0.81%); format: functional
[20] = tested on: HL-60; assay: Cell cycle arrest in human HL60 cells assessed as accumulation at G0/G1 phase at 50 uM after 48 hrs by flow cytometric analysis (reference value: 58.77 +/- 2.33%); format: functional
[21] = tested on: HL-60; assay: Cell cycle arrest in human HL60 cells assessed as accumulation at preG1 phase at 50 uM after 48 hrs by flow cytometric analysis (reference value: 1.41 +/- 0.32%); format: functional
[22] = Cytotoxicity against human Kelly cells assessed as reduction in cell viability 100 uM after 72 hrs by Alamar blue assay; format: functional; summary of the method: as §1
[23] = tested on: HL-60; assay: Cell cycle arrest in human HL60 cells assessed as accumulation at Gn phase at 50 uM after 72 hrs by flow cytometric analysis (reference value: 3.43 +/- 0.48%); format: functional
[24] = tested on: HL-60; assay: Cell cycle arrest in human HL60 cells assessed as accumulation at Gn phase at 50 uM after 48 hrs by flow cytometric analysis (reference value: 3.02 +/- 0.56%); format: functional
[25] = tested on: HL-60; assay: Cell cycle arrest in human HL60 cells assessed as accumulation at Gn phase at 50 uM by flow cytometric analysis; format: functional, cell-based; settings: TDE = time-dependent effect
[26] = tested on: HL-60; assay: Cell cycle arrest in human HL60 cells assessed as accumulation at Gn phase at 50 uM after 24 hrs by flow cytometric analysis (reference value: 2.96 +/- 0.79%); format: functional
[27] = tested on: HL-60; assay: Cell cycle arrest in human HL60 cells assessed as accumulation at G0/G1 phase at 50 uM by flow cytometric analysis; format: functional, cell-based; settings: TDE = time-dependent effect
[28] = Cytotoxicity against human Kelly cells assessed as reduction in cell viability 30 uM after 72 hrs by Alamar blue assay; format: functional; summary of the method: as §1
[29] = tested on: HL-60; assay: Cell cycle arrest in human HL60 cells assessed as accumulation at S phase at 50 uM after 24 hrs by flow cytometric analysis (reference value: 24.46 +/- 1.15%); format: functional
[30] = Cytotoxicity against human Kelly cells assessed as reduction in cell viability 50 uM after 72 hrs by Alamar blue assay; format: functional; summary of the method: as §1
[31] = tested on: HL-60; assay: Cell cycle arrest in human HL60 cells assessed as accumulation at G2/M phase at 50 uM after 48 hrs by flow cytometric analysis (reference value: 11.35 +/- 1.05%); format: functional
[32] = tested on: MCF7; assay: Cytotoxicity against human MCF7 cells assessed as reduction in cell viability at 100 uM after 72 hrs by Alamar blue assay; format: functional; summary of the method: as §2
[33] = Cytotoxicity against human Kelly cells assessed as reduction in cell viability 40 uM after 72 hrs by Alamar blue assay; format: functional; summary of the method: as §1

N=C(N)c1ccc(-c2ccc(-c3ccc(C(=N)N)cc3)o2)cc1 [FURAMIDINE HYDROCHLORIDE]
IC50 [1]: 27.4 µM
IC50 [2]: 92.8 µM
IC50 [3]: 77.6 µM
ΔTm [4]: 26.2 °C
pKa [5]: 10.4

N/C(=N\O)Nc1ccc(CCc2ccc(N/C(N)=N/O)cc2)cc1
ΔTm [6]: 0 °C

N/C(=N\O)Nc1ccc(C(=O)c2ccc(N/C(N)=N/O)cc2)cc1
IC50 [3]: > 100 µM
Activity [7]: inactive
ΔTm [6]: 0 °C

N/C(=N\O)c1ccc(OCCCCCOc2ccc(/C(N)=N/O)cc2)cc1
ΔTm [8]: 0.2 °C

Cl.N/C(=N\O)Nc1ccc(Sc2ccc(N/C(N)=N/O)cc2)cc1
Activity [9]: tde
Activity [10]: 15.99%
IC50 [1]: 8.6 µM
IC50 [2]: > 100 µM
Activity [11]: tde
IC50 [3]: 46.4 µM
Activity [12]: tde
Activity [13]: 22.2%
Activity [14]: 1.53%
Activity [15]: 55.9%
Activity [16]: 14.57%
Activity [17]: 44.8%
Activity [18]: 21.71%
Activity [19]: 14.54%
Activity [20]: 56.62%
Activity [21]: 6.44%
Activity [22]: 96.8%
Activity [23]: 2.1%
Activity [24]: 1.94%
Activity [25]: tde
Activity [26]: 2.35%
Activity [27]: tde
Activity [28]: 79.4%
ΔTm [6]: 1 °C
Activity [29]: 25.85%
Activity [30]: 95%
Activity [31]: 10.78%
Activity [32]: 23.1%
Activity [33]: 93.9%

Cl.N/C(=N\O)Nc1ccc(Cc2ccc(N/C(N)=N/O)cc2)cc1
IC50 [2]: > 100 µM
IC50 [3]: 71.3 µM
ΔTm [6]: 0 °C
Activity [32]: 29.8%

N/C(=N\O)Nc1ccc(NC(=O)c2ccc(N/C(N)=N/O)cc2)cc1
ΔTm [6]: 1 °C

N=C(N)c1ccc(OCCCCCOc2ccc(C(=N)N)cc2)cc1
ΔTm [8]: 10.7 °C

Cl.N/C(=N\O)Nc1ccc(Oc2ccc(N/C(N)=N/O)cc2)cc1
IC50 [1]: 12.2 µM
IC50 [2]: 45.2 µM
IC50 [3]: 65.5 µM
pKa [5]: 8.3
Activity [22]: 95.8%
Activity [28]: 76.2%
ΔTm [6]: 1 °C
Activity [30]: 89.9%
Activity [32]: 53%
Activity [33]: 86.4%
